ChEMBL document CHEMBL3352688, “Synthesis and anti-inflammatory and pro-resolving activities of 22-OH-PD1, a monohydroxylated metabolite of protectin D1” (2014)
Calls of active or inactive are those of the source. The calls are words filed in the database; no cut-off is given here.

Assays:
[1] = species on record: Homo sapiens; experiment: Inhibition of LTB4-induced cell adhesion to fibronectin in human primary PMN at 0.1 to 10 nM pre-incubated for 10 mins followed by LTB4 stimulation by flow cytometry; assay type: functional; conditions: in the assay text read “flow chamber assay with microscopy” for “flow cytometry”
Outline: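 Purified human PMN were pretreated 10 min at room temperature, then stimulated with 10 nM LTB4 for 10 min at room temperature. Cells at 1 × 10^6/mL were perfused over fibronectin-coated chambers at 0.5 mL/min for 5 min. Adherent cells were counted in six random fields by imaging. Three independent experiments; paired t test versus vehicle.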

[2] = system: Mus musculus; experiment: Anti-inflammatory activity in FVB mouse with zymosan-induced sterile peritonitis assessed as reduction in TXB2 in peritoneal inflammatory exudates at 10 ng, ip dosed 10 mins before zymosan challenge by LC-MS/MS based targeted lipid mediator metabololipidomics; assay type: functional
Outline: (§1)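 Male FVB mice, 6–8 weeks old, received 10 ng i.p. in saline with 0.1% EtOH as vehicle, then zymosan 1 mg/mouse i.p. 10 min later. Peritoneal lavage was taken at 4 h in PBS without Ca/Mg. Eicosanoids were measured by LC/MS-MS after solid-phase extraction, identified with at least six diagnostic ions and quantified against linear calibration curves. Mean ± SEM, n = 4 mice per group.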

[3] = system: Mus musculus; experiment: Anti-inflammatory activity in FVB mouse with zymosan-induced sterile peritonitis assessed as reduction in PGF2alpha in peritoneal inflammatory exudates at 10 ng, ip dosed 10 mins before zymosan challenge by LC-MS/MS based targeted lipid mediator metabololipidomics; assay type: functional; outline: as §1
[4] = system: Mus musculus; experiment: Anti-inflammatory activity in FVB mouse with zymosan-induced sterile peritonitis assessed as reduction in PGD2 in peritoneal inflammatory exudates at 10 ng, ip dosed 10 mins before zymosan challenge by LC-MS/MS based targeted lipid mediator metabololipidomics; assay type: functional; outline: as §1
[5] = Inhibition of IL8-induced chemotaxis of human primary PMN at 0.01 to 100 nM pre-incubated for 15 mins followed by IL8 stimulation by PrestoBlue fluorescence assay
[6] = Inhibition of LTB4-induced chemotaxis of human primary PMN at 0.01 to 100 nM pre-incubated for 15 mins followed by LTB4 stimulation by PrestoBlue fluorescence assay
[7] = system: Mus musculus; experiment: Anti-inflammatory activity in FVB mouse with zymosan-induced sterile peritonitis assessed as reduction in PMN infiltration in peritoneal inflammatory exudates at 10 ng, ip measured at 4 hrs dosed 10 mins before zymosan challenge by light microscopy and flow cytometry; assay type: functional
Outline: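 Male FVB mice, 6–8 weeks old, were dosed i.p. with 10 ng in saline with 0.1% EtOH, then zymosan 1 mg/mouse i.p. 10 min later. Peritoneal lavage was collected at 4 h in PBS without Ca/Mg. Leukocytes were enumerated by light microscopy and flow cytometry. Mean ± SEM, n = 4 mice per treatment.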

[8] = species on record: Homo sapiens; experiment: Inhibition of IL8-induced chemotaxis of human primary PMN at 0.01 to 100 nM pre-incubated for 15 mins followed by IL8 stimulation by PrestoBlue fluorescence assay
[9] = species on record: Homo sapiens; experiment: Inhibition of LTB4-induced chemotaxis of human primary PMN at 0.01 to 100 nM pre-incubated for 15 mins followed by LTB4 stimulation by PrestoBlue fluorescence assay

Structure (SMILES): O=C(O)CC/C=C\C/C=C\C[C@@H](O)/C=C/C=C/C=C\[C@@H](O)C/C=C\CCO
- inhibition [1]: Active
- inhibition (INH) [2]: 48%
- inhibition (INH) [3]: 43%
- inhibition (INH) [4]: 27%
- inhibition (INH) [5]: 23%
- inhibition (INH) [6]: 19%
- inhibition (INH) [7]: 43%

Structure (SMILES): CC/C=C\C[C@H](O)\C=C/C=C/C=C/[C@H](O)C/C=C\C/C=C\CCC(=O)O
- inhibition [1]: Active
- inhibition [2]: Active
- inhibition [3]: Active
- inhibition [4]: Active
- inhibition [8]: Active
- inhibition [9]: Active
- inhibition (INH) [7]: 54%
